In ChEMBL document CHEMBL1141198, “Design and synthesis of tri-ring P3 benzamide-containing aminonitriles as potent, selective, orally effective inhibitors of cathepsin K” (J Med Chem, 2005):

Legend:
Cathepsin S = Cathepsin S (Homo sapiens, UniProt P25774); assay: Inhibitory constant against human cathepsin S using Z-Val-Val-Arg-AMC substrate; details: read-out: Ki app
In short: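 Recombinant human cathepsin S at 500 pM in 50 mM MES pH 6.5, 2.5 mM β-mercaptoethanol, 2.5 mM EDTA, 100 mM NaCl, 0.001% BSA, 10% DMSO. 30 min enzyme–inhibitor preincubation at 21–24 °C, 8 inhibitor concentrations. Started with 60 μM Z-Val-Val-Arg-AMC; initial rates by AMC fluorescence (ex 355/em 460). Ki(app) by Morrison tight-binding fit.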

Procathepsin L = Procathepsin L (Homo sapiens, UniProt P07711); assay: Inhibitory constant against human cathepsin L using Z-Phe-Arg-AMC substrate; details: read-out: Ki app
In short: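 Recombinant human cathepsin L at 500 pM in 50 mM MES pH 5.5, 2.5 mM DTT, 2.5 mM EDTA, 10% DMSO. Enzyme preincubated with inhibitor (8 concentrations) 30 min at 21–24 °C. Reaction started with 10 μM Z-Phe-Arg-AMC; AMC fluorescence (ex 355/em 460 nm) over first ~5 min. Ki(app) fitted with Morrison tight-binding model.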

[1] = target: Cathepsin K (Homo sapiens) (UniProt P43235); assay: Inhibitory constant against human cathepsin K using Z-Phe-Arg-AMC substrate; details: read-out: Ki app
Cathepsin B = Cathepsin B (Homo sapiens, UniProt P07858); assay: Inhibitory constant against human cathepsin B using Boc-Leu-Lys-Arg-AMC substrate; details: read-out: Ki app
Osteoclast = assay: In vitro bone resorption in isolated rabbit osteoclasts; format: functional, cell-based; details: Oryctolagus cuniculus
In short: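 Bovine bone degraded by isolated rabbit osteoclasts; collagen degradation read by ELISA. 8-point dose–response curves; IC50 derived.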

[2] = Maximum concentration in rat administered with 0.5 mg/kg, iv; format: ADME, organism-based; set-up: dose 0.5 mg/kg, route intravenous; details: in vivo
Rattus norvegicus [3] = assay: Mean residence time in rat administered with 0.5 mg/kg, iv; format: functional, organism-based; set-up: dose 0.5 mg/kg
In short: (§1)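 Rats, three per study, cassette iv dosing of up to four compounds. Formulation DMSO (<20%), PEG 400 (<20%) and water at 0.5 mg/mL per compound, given at 1 mL/kg for 0.5 mg/kg per compound.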

Rattus norvegicus [4] = assay: Terminal half-life in rat administered with 0.5 mg/kg, iv; format: functional, organism-based; set-up: dose 0.5 mg/kg; in short: as §1

Chain of Procathepsin L (P07711 whole entry): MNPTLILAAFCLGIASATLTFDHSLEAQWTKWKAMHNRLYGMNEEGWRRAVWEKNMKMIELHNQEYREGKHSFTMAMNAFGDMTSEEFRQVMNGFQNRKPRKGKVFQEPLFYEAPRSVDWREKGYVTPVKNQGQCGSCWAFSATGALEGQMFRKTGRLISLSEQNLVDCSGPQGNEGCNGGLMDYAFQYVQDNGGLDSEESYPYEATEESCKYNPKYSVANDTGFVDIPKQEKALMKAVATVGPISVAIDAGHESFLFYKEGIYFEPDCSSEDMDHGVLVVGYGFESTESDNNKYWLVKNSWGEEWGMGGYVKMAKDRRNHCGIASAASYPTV
Chain of Cathepsin S (P25774 whole entry): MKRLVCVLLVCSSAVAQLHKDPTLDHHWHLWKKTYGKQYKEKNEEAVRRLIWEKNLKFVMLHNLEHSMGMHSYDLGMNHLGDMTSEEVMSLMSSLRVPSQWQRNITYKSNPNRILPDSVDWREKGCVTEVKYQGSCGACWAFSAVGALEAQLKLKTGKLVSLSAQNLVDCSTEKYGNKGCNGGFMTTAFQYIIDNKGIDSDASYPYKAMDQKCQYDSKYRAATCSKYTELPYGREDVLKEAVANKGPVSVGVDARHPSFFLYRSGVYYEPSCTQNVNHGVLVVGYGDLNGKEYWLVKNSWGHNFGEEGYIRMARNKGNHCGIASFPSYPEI

| Ki (Cathepsin S) [µM] | Ki (Procathepsin L) [µM] | Ki [1] [µM] | Ki (Cathepsin B) [µM] | IC50 (Osteoclast) [µM] | Cmax [2] [nM] | SMILES | MRT (Rattus norvegicus [3]) [h] | T1/2 (Rattus norvegicus [4]) [h] |
| --- | --- | --- | --- | --- | --- | --- | --- | --- |
| 8.8 | 23 | 0.0062 | 1.3 |  |  | N#CCNC(=O)C1(NC(=O)c2ccc(-c3ccccc3)cc2)CCCCC1 |  |  |
| 31 | 95 | 0.084 | 64 |  |  | N#CCNC(=O)C1(NC(=O)OCc2ccccc2)CCCCC1 |  |  |
| 4.5 | 7.5 | 0.0014 | 3 | 0.052 | 840 | N#CCNC(=O)C1(NC(=O)c2ccc(-c3csc(N4CC[C@@H](N)C4)n3)cc2)CCCCC1 | 0.893 | 0.883 |
| 6.5 | 45 | 0.032 | 10 |  |  | N#CCNC(=O)C1(NC(=O)c2ccc(N)cc2)CCCCC1 |  |  |
| 13 | 74 | 0.0023 | 3.1 | 0.035 | 1400 | N#CCNC(=O)C1(NC(=O)c2ccc(-c3csc(N4CCOCC4)n3)cc2)CCCCC1 | 0.467 | 0.483 |
| 13.6 | > 150 | 13 | > 150 |  |  | CC(C)C[C@@H](NC(=O)OCc1ccccc1)C(=O)NCC#N |  |  |
| 35 | 48 | 0.0033 | 5.2 |  |  | CN(C)c1ccc(C(=O)NC2(C(=O)NCC#N)CCCCC2)cc1 |  |  |
| 21 | 8.9 | 0.00025 | 0.89 | 0.011 | 470 | CN1CCN(N(C)c2nc(-c3ccc(C(=O)NC4(C(=O)NCC#N)CCCCC4)cc3)cs2)CC1 | 1.03 | 1.53 |
| 10 | 4 | < 0.00025 | 0.59 | 0.024 |  | CN1CCC[C@H]1COc1ccc(-c2ccc(C(=O)NC3(C(=O)NCC#N)CCCCC3)cc2)cc1 |  |  |
| 3.2 | 15 | 0.0016 | 1.4 | 0.011 | 430 | CC(C)N(C)C1CCN(c2nc(-c3ccc(C(=O)NC4(C(=O)NCC#N)CCCCC4)cc3)cs2)CC1 | 2.02 | 1.92 |
| 15 | 18 | 0.013 | 1.1 |  |  | C#Cc1ccc(C(=O)NC2(C(=O)NCC#N)CCCCC2)cc1 |  |  |
| > 150 | > 150 | 1.9 | > 150 |  |  | CC(C)(C)[C@H](NC(=O)OCc1ccccc1)C(=O)NCC#N |  |  |
| 16 | 9.6 | 0.0015 | 2.7 |  |  | CN1CCN(c2ccc(C(=O)NC3(C(=O)NCC#N)CCCCC3)cc2)CC1 |  |  |
| 4.2 | > 150 | 1.8 | > 150 |  |  | CC(C)C[C@](C)(NC(=O)OCc1ccccc1)C(=O)NCC#N |  |  |
| 42 | 14 | 11 | > 150 |  |  | C[C@@H](O)[C@H](NC(=O)OCc1ccccc1)C(=O)NCC#N |  |  |
| 14 | 25 | 1.5 | 70 |  |  | CC[C@H](C)[C@H](NC(=O)OCc1ccccc1)C(=O)NCC#N |  |  |
| 0.18 | 0.054 | 30 | 3 |  |  | N#CCNC(=O)[C@H](Cc1ccc2ccccc2c1)NC(=O)OCc1ccccc1 |  |  |
| 10 | 17 | 0.018 | 2.3 |  |  | N#CCNC(=O)C1(NC(=O)c2ccc(Br)cc2)CCCCC1 |  |  |
| 33 | 12 | 0.00059 | 0.76 | 0.019 | 660 | CC(C)NC1CCN(c2nc(-c3ccc(C(=O)NC4(C(=O)NCC#N)CCCCC4)cc3)cs2)CC1 | 2.42 | 2.55 |
| 34 | > 150 | 0.41 | 99 |  |  | N#CCNC(=O)C1(NC(=O)CCc2ccccc2)CCCCC1 |  |  |
| 0.86 | 37 | 0.49 | > 150 |  |  | CCCC[C@H](NC(=O)OCc1ccccc1)C(=O)NCC#N |  |  |
| 0.4 | 22 | 0.35 | > 150 |  |  | CC(C[C@H](NC(=O)OCc1ccccc1)C(=O)NCC#N)C(F)(F)F (some centres undefined) |  |  |
| 42 | 50 | 0.019 | 8.6 |  |  | N#CCNC(=O)C1(NC(=O)c2ccc(N3CCOCC3)cc2)CCCCC1 |  |  |

| Ki (Cathepsin S) [µM] | Ki (Procathepsin L) [µM] | Ki [1] [µM] | Ki (Cathepsin B) [µM] | IC50 (Osteoclast) [µM] | Cmax [2] [nM] | SMILES | MRT (Rattus norvegicus [3]) [h] | T1/2 (Rattus norvegicus [4]) [h] |
| --- | --- | --- | --- | --- | --- | --- | --- | --- |
| > 150 | > 150 | 1.5 | 110 |  |  | N#CCNC(=O)C1(NC(=O)OCc2ccccc2)CCCC1 |  |  |
| 102 | 71 | 0.013 | 3.1 |  |  | CN1CCN(S(=O)(=O)c2ccc(C(=O)NC3(C(=O)NCC#N)CCCCC3)cc2)CC1 |  |  |
| 26 | 12 | 0.00079 | 1.7 | 0.11 | 300 | CN(C)C1CCN(c2nc(-c3ccc(C(=O)NC4(C(=O)NCC#N)CCCCC4)cc3)cs2)C1 (centres undefined) | 0.683 | 0.633 |
| 0.15 | 23 | 0.23 | 63 |  |  | CC(C)(C)C[C@H](NC(=O)OCc1ccccc1)C(=O)NCC#N |  |  |
| 20 | 6.4 | 0.00048 | 1.3 | 0.004 | 1780 | COCCN1CCN(c2nc(-c3ccc(C(=O)NC4(C(=O)NCC#N)CCCCC4)cc3)cs2)CC1 | 0.683 | 1.97 |
| 0.25 | 2.2 | 0.0087 | 3.8 | 0.21 | 550 | N#CCNC(=O)C1(NC(=O)c2ccc(-c3csc(CN4CCOCC4)n3)cc2)CCCCC1 | 0.26 |  |
| 3.5 | 88 | 17 | > 150 |  |  | N#CCNC(=O)[C@@H](NC(=O)OCc1ccccc1)c1ccccc1 |  |  |
| 20 | 15 | 0.0016 | 1.4 | 0.061 | 1430 | CN1CCC(c2nc(-c3ccc(C(=O)NC4(C(=O)NCC#N)CCCCC4)cc3)cs2)CC1 | 0.233 | 0.717 |
| 1.4 | 5.9 | 0.016 | 3.1 |  |  | N#CCNC(=O)C1(NC(=O)c2ccc(Br)s2)CCCCC1 |  |  |
| 110 | > 150 | 0.014 | 13 |  |  | CN1CCN(C(=O)c2ccc(C(=O)NC3(C(=O)NCC#N)CCCCC3)cc2)CC1 |  |  |
| 30 | 7.6 | 0.00095 | 1.1 | 0.046 | 440 | CN1CCC(C)(c2nc(-c3ccc(C(=O)NC4(C(=O)NCC#N)CCCCC4)cc3)cs2)CC1 | 2.33 | 2.28 |
| 4 | > 150 | 0.15 | 9.3 |  |  | N#CCNC(=O)C1(NC(=O)c2csc(-c3ccncc3)n2)CCCCC1 |  |  |
| 2.5 | 0.42 | 0.0054 | 1.8 | 0.037 |  | N#CCNC(=O)C1(NC(=O)c2ccc(-c3ccc(-c4ccno4)cc3)cc2)CCCCC1 |  |  |
| 5.7 | 3.2 | 0.002 | 0.68 |  |  | CN(C)c1ccc(-c2ccc(C(=O)NC3(C(=O)NCC#N)CCCCC3)cc2)cc1 |  |  |
| 1.9 | 22 | 0.21 | 8.3 |  |  | N#CCNC(=O)C1(NC(=O)c2cccc(-c3ccccc3)c2)CCCCC1 |  |  |
| 6.2 | 7.9 | 0.23 | 7.9 |  |  | N#CCNC(=O)C1(NC(=O)c2cccc(Br)c2)CCCCC1 |  |  |
| > 150 | > 150 | > 150 | > 150 |  |  | N#CCNC(=O)C1(NC(=O)OCc2ccccc2)CC1 |  |  |
| 8.7 | 2 | < 0.00025 | 0.34 | 0.033 |  | CN1CCC(N(C)c2ccc(-c3ccc(C(=O)NC4(C(=O)NCC#N)CCCCC4)cc3)cc2)C1 (centres undefined) |  |  |
| 28 | 18 |  | 2.9 |  |  | CCCN1CCN(c2ccc(C(=O)NC3(C(=O)NCC#N)CCCCC3)cc2)CC1 [BALICATIB] |  |  |
| 42 | 19 | 0.00094 | 1.5 | 0.06 | 430 | CN1CCN(Cc2nc(-c3ccc(C(=O)NC4(C(=O)NCC#N)CCCCC4)cc3)cs2)CC1 | 1.25 | 1.28 |
| 0.143 | 2.79 | 0.0347 | 123 |  |  | CC(C)C[C@H](NC(=O)OCc1ccccc1)C(=O)NCC#N |  |  |
| 68 | 11 | 0.00057 | 0.74 | 0.043 | 1400 | N#CCNC(=O)C1(NC(=O)c2ccc(-c3csc(OC4CCNCC4)n3)cc2)CCCCC1 | 1.23 | 2.53 |
